Series [1] in a line: Toxicity in BALB/c mouse infected with Trypanosoma cruzi MHOM/Pe/2011/Arequipa;DTU 5 bloodstream trypomastigote assessed as change in serum urea level in acute phase at 20 mg/kg/day, po administered for 5 consecutive days starting from day 8 post infection and measured on day 100 post infection by biochemical analysis relative to control. The class given is organism-based. The note with it: in vivo.

A short description of series [2]: Toxicity in BALB/c mouse infected with Trypanosoma cruzi MHOM/Pe/2011/Arequipa;DTU 5 bloodstream trypomastigote assessed as increase in serum total bilirubin level in chronic phase at 20 mg/kg/day, po administered for 5 consecutive days starting from day 70 post infection and measured at day 76 post infection relative to control. The series is classed as organism-based. The note with it: in vivo.

Series [3] is described as follows: Toxicity in BALB/c mouse infected with Trypanosoma cruzi MHOM/Pe/2011/Arequipa;DTU 5 bloodstream trypomastigote assessed as decrease in serum alkaline phosphatase level in chronic phase at 20 mg/kg/day, po administered for 5 consecutive days starting from day 70 post infection and measured at day 76 post infection relative to control. More on the design: scale not given: the % may be the effect or the level left. To be noted: in vivo. The class given is organism-based.

Series [4] is described as follows: Toxicity in BALB/c mouse infected with Trypanosoma cruzi MHOM/Pe/2011/Arequipa;DTU 5 bloodstream trypomastigote assessed as increase in serum aspartate aminotransferase level in acute phase at 20 mg/kg/day, po administered for 5 consecutive days starting from day 8 post infection and measured on day 100 post infection by biochemical analysis relative to control. The class given is organism-based. The note with it: in vivo.

Series [5] in a line: Toxicity in BALB/c mouse infected with Trypanosoma cruzi MHOM/Pe/2011/Arequipa;DTU 5 bloodstream trypomastigote assessed as increase in serum aspartate aminotransferase level in acute phase at 20 mg/kg/day, po administered for 5 consecutive days starting from day 8 post infection and measured at day 14 post infection by biochemical analysis relative to control. The series is classed as organism-based. The note with it: in vivo.

Series [6] is described as follows: Toxicity in BALB/c mouse infected with Trypanosoma cruzi MHOM/Pe/2011/Arequipa;DTU 5 bloodstream trypomastigote assessed as decrease in serum total bilirubin level in acute phase at 20 mg/kg/day, po administered for 5 consecutive days starting from day 8 post infection and measured at day 14 post infection by biochemical analysis relative to control. Further details: scale not given: the % may be the effect or the level left. To be noted: in vivo. The class given is organism-based.

The nature of series [7]: Mutagenecity against Salmonella typhimurium TA97a assessed as number of colonies at 7.4 ug/plate in absence of Sprague-Dawley rat S9 with metabolic activation measured after 48 hrs by Ames test ( Rvb = 37 +/- 6.5). The series is classed as toxicity. To be noted: salmonella enterica subsp. enterica serovar typhimurium, s9, 48 h. A general note: In the Ames test, an excess of revertant colonies over the control signals mutagenicity.

In the next series the test system is Trypanosoma cruzi. Briefly: Antitrypanosomal activity against Trypanosoma cruzi MHOM/Pe/2011/Arequipa;DTU 5 epimastigote assessed as effect on parasite glycolytic pathway by measuring increase in succinate excretion at IC50 after 72 hrs by H NMR method relative to control. The class given is functional. The essentials: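 Cells were spun at 800 × g for 10 min and culture supernatants analysed by 1H NMR. Catabolite peaks were expressed as % variation versus untreated parasites.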

Series [8] can be described thus: Mutagenecity against Salmonella typhimurium TA98 assessed as number of colonies at 7.4 ug/plate in presence of Sprague-Dawley rat S9 measured after 48 hrs by Ames test (reference value: 4 +/- 2). The series is classed as toxicity, subcellular. The note with it: salmonella enterica subsp. enterica serovar typhimurium, s9, 48 h.
Series [9] is described as follows: Mutagenecity against Salmonella typhimurium TA98 assessed as number of colonies at 7.4 ug/plate in absence of Sprague-Dawley rat S9 measured after 48 hrs by Ames test (reference value: 3 +/- 2.6). The note with it: salmonella enterica subsp. enterica serovar typhimurium, s9, 48 h. The class given is toxicity.
A short description of series [10]: Mutagenecity against Salmonella typhimurium TA 100 assessed as number of colonies at 7.4 ug/plate in presence of Sprague-Dawley rat S9 with metabolic activation measured after 48 hrs by Ames test (reference value: 47.3 +/- 5.7). The series is classed as toxicity, subcellular. To be noted: salmonella enterica subsp. enterica serovar typhimurium, s9, 48 h.
Series [11] is described as follows: Mutagenecity against Salmonella typhimurium TA97a assessed as number of colonies at 66.7 ug/plate in absence of Sprague-Dawley rat S9 […] measured after 48 hrs by Ames test ( Rvb = 37 +/- 6.5). The class given is toxicity. To be noted: salmonella enterica subsp. enterica serovar typhimurium, s9, 48 h.
Series [12] in a line: Mutagenecity against Salmonella typhimurium TA 100 assessed as number of colonies at 66.7 ug/plate in presence of Sprague-Dawley rat S9 with metabolic activation measured after 48 hrs by Ames test (reference value: 47.3 +/- 5.7). To be noted: salmonella enterica subsp. enterica serovar typhimurium, s9, 48 h. The class given is toxicity, subcellular.
The nature of series [13]: Toxicity in BALB/c mouse infected with Trypanosoma cruzi MHOM/Pe/2011/Arequipa;DTU 5 bloodstream trypomastigote assessed as change in serum uric acid level in chronic phase at 20 mg/kg/day, po administered for 5 consecutive days starting from day 70 post infection measured on day 100 post infection relative to control. To be noted: in vivo. The class given is organism-based.

The nature of series [14]: Mutagenecity against Salmonella typhimurium TA 102 assessed as number of colonies at 7.4 ug/plate in absence of Sprague-Dawley rat S9 with metabolic activation measured after 48 hrs by Ames test (reference value: 78.7 +/- 7.8). The class given is toxicity. The note with it: salmonella enterica subsp. enterica serovar typhimurium, s9, 48 h.
Series [15] in a line: Mutagenecity against Salmonella typhimurium TA1535 assessed as number of colonies at 200 ug/plate in presence of Sprague-Dawley rat S9 measured after 48 hrs by Ames test (reference value: 5 +/- 3.6). The note with it: salmonella enterica subsp. enterica serovar typhimurium, s9, 48 h. The class given is toxicity, subcellular.
The nature of series [16]: Mutagenecity against Salmonella typhimurium TA97a assessed as number of colonies at 22.2 ug/plate in absence of Sprague-Dawley rat S9 with metabolic activation measured after 48 hrs by Ames test ( Rvb = 37 +/- 6.5). The note with it: salmonella enterica subsp. enterica serovar typhimurium, s9, 48 h. The class given is toxicity.

The structures appear in SMILES notation.

`O=C(CCN1CCN(c2ccc(C(F)(F)F)cc2)CC1)c1ccc(O)cc1`: the Activity in [1] is more than 10%; in [2] it was more than 40%; in series [3], “<= 10%”.

For the compound `O=C(Cn1ccnc1[N+](=O)[O-])NCc1ccccc1` [BENZNIDAZOLE], the Activity result is reported as “<= 10%” in [4], “<= 20%” in series [5] and “<= 10%” in series [6].

In the case of `O=C(CCN1CCN(c2ccc(Cl)cc2)CC1)c1ccc(O)cc1`, the Activity in series [7] is 34.4; in the series on Trypanosoma cruzi, 34%; in series [8], 6; in [9], 4; in [10], 44.7; in series [11] it was 31.3. Further, the Activity is 54.7 in [12]; more than 10% in [13]; 72 in series [14]; 7 in [15]; 35.7 in series [16].

For the origin of these results see ChEMBL document CHEMBL4402517, “Rational modification of Mannich base-type derivatives as novel antichagasic compounds: Synthesis, in vitro and in vivo evaluation” (Bioorg Med Chem, 2019).
